Laboratory results published in ChEMBL document CHEMBL1629494, “New amino acid esters of salicylanilides active against MDR-TB and other microbes” (Eur J Med Chem, 2010).
Values after ≈ are worked out from the molar mass of the structure shown.

Experiments:
[1] = system: Mycobacterium tuberculosis; assay: Antimycobacterial activity against Mycobacterium tuberculosis H37Rv 331/88 after 21 days by micromethod; format: functional; settings: H37Rv 331/88, 504 h
Method in brief: (§1)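 Micromethod in Sula semisynthetic medium, with compounds added as DMSO solutions at 1000, 500, 250, 125, 62, 32, 16, 8, 4, 2, 1, 0.5, 0.25. Inoculum dilutions: H37Rv 10^-3; M. avium 330/88 10^-5; M. kansasii 235/80 10^-4; M. kansasii 6509/96 10^-5. Incubated at 37 °C, read at 14 and 21 days, and at 7 days for M. kansasii. MIC was the lowest concentration inhibiting growth.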

Candida albicans [2] = assay: Antifungal activity against Candida albicans ATCC 44859 after 24 hrs by broth microdilution method; format: functional; settings: ATCC 44859, 24 h
Staphylococcus aureus [3] = assay: Antibacterial activity against Staphylococcus aureus CCM 4516/08 after 24 hrs by broth microdilution method; format: functional; settings: CCM 4516/08, 24 h
Method in brief: (§2)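 Broth microdilution following […], with twofold compound dilutions in Mueller-Hinton bouillon. Incubated 24 and 48 h at 35 °C in the dark in a humid atmosphere. MIC (IC80) was taken as ≥80% growth reduction versus control, read visually and photometrically.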

Klebsiella pneumoniae [4] = assay: Antibacterial activity against Klebsiella pneumoniae D11750/08 after 24 hrs by broth microdilution method; format: functional; settings: D11750/08, 24 h; method in brief: as §2
Nakaseomyces glabratus [5] = assay: Antifungal activity against Candida glabrata 20/I after 48 hrs by broth microdilution method; format: functional
Pichia kudriavzevii [6] = assay: Antifungal activity against Candida krusei E28 after 48 hrs by broth microdilution method; format: functional; settings: E28, 48 h
PBMC = assay: Cytotoxicity against human PBMC after 24 hrs by MTT assay; format: cell-based
Method in brief: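 Human peripheral blood mononuclear cells in RPMI-1640 with 10% fetal calf serum, 2 mM L-glutamine and gentamicin, 37 °C, 5% CO2. Seeded at 1.5–2.0 × 10⁵ cells/well. After 24 h, treated overnight in serum-free medium. Viability by MTT (2 mg/mL, 4 h); formazan dissolved in DMSO; OD540 minus OD620. Cytotoxicity % = [1 − OD treated/OD control] × 100; IC50 from dose-response curves. Four parallels, two independent experiments.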

[7] = system: Staphylococcus epidermidis; assay: Antibacterial activity against Staphylococcus epidermidis H6966/08 after 24 hrs by broth microdilution method; format: functional; settings: H6966/08, 24 h; method in brief: as §2
Mycobacterium kansasii [8] = assay: Antimycobacterial activity against Mycobacterium kansasii 6509/96 after 14 days by micromethod; format: functional; settings: 6509/96, 336 h; method in brief: as §1
Enterococcus sp. [9] = assay: Antibacterial activity against Enterococcus sp. J14365/08 after 48 hrs by broth microdilution method; format: functional; settings: J14365/08, 48 h; method in brief: as §2
[10] = Lipophilicity, log P of the compound; format: physicochemical; settings: octanol/water
Lichtheimia corymbifera [11] = assay: Antifungal activity against Absidia corymbifera 272 after 48 hrs by broth microdilution method; format: functional; settings: Lichtheimia corymbifera, 272, 48 h
Mycobacterium kansasii [12] = assay: Antimycobacterial activity against Mycobacterium kansasii; format: functional
Candida tropicalis [13] = assay: Antifungal activity against Candida tropicalis 156 after 24 hrs by broth microdilution method; format: functional; settings: Candida tropicalis, 156, 24 h
Candida tropicalis [14] = assay: Antifungal activity against Candida tropicalis 156 after 48 hrs by broth microdilution method; format: functional; settings: Candida tropicalis, 156, 48 h
[15] = system: Mycobacterium tuberculosis; assay: Antimycobacterial activity against drug-sensitive Mycobacterium tuberculosis; format: functional
Candida albicans [16] = assay: Antifungal activity against Candida albicans ATCC 44859 after 48 hrs by broth microdilution method; format: functional; settings: ATCC 44859, 48 h
Mycobacterium avium [17] = assay: Antimycobacterial activity against multidrug-resistant Mycobacterium avium 330/88 after 21 days by micromethod; format: functional; settings: 330/88, 504 h; method in brief: as §1
Mycobacterium kansasii [18] = assay: Antimycobacterial activity against Mycobacterium kansasii 235/80 after 21 days by micromethod; format: functional; settings: 235/80, 504 h; method in brief: as §1
Trichosporon beigelii [19] = assay: Antifungal activity against Trichosporon beigelii 1188 after 48 hrs by broth microdilution method; format: functional; settings: Trichosporon beigelii, 1188, 48 h
Aspergillus fumigatus [20] = assay: Antifungal activity against Aspergillus fumigatus 231 after 24 hrs by broth microdilution method; format: functional; settings: Aspergillus fumigatus, 231, 24 h
[21] = system: Mycobacterium tuberculosis; assay: Antimycobacterial activity against Mycobacterium tuberculosis H37Rv 331/88 after 14 days by micromethod; format: functional; settings: H37Rv 331/88, 336 h; method in brief: as §1
Staphylococcus aureus [22] = assay: Antibacterial activity against methicillin-resistant Staphylococcus aureus H5996/08 after 24 hrs by broth microdilution method; format: functional; settings: H5996/08, 24 h; method in brief: as §2
Pichia kudriavzevii [23] = assay: Antifungal activity against Candida krusei E28 after 24 hrs by broth microdilution method; format: functional; settings: E28, 24 h
[24] = system: Trichophyton mentagrophytes; assay: Antifungal activity against Trichophyton mentagrophytes after 24 hrs by broth microdilution method; format: functional
[25] = system: Trichophyton mentagrophytes; assay: Antifungal activity against Trichophyton mentagrophytes after 48 hrs by broth microdilution method; format: functional
[26] = Selectivity index, ratio of IC50 for human PBMC to MIC for Mycobacterium tuberculosis H37Rv 331/88 after 14 days; format: functional
Method in brief: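 SI = PBMC IC50 (MTT cytotoxicity) divided by the MIC against the named M. tuberculosis strain. MIC taken after 14 days of incubation at 37 °C by the micromethod.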

Mycobacterium avium [27] = assay: Antimycobacterial activity against multidrug-resistant Mycobacterium avium 330/88 after 14 days by micromethod; format: functional; settings: 330/88, 336 h; method in brief: as §1
[28] = system: Staphylococcus epidermidis; assay: Antibacterial activity against Staphylococcus epidermidis H6966/08 after 48 hrs by broth microdilution method; format: functional; settings: H6966/08, 48 h; method in brief: as §2
Klebsiella pneumoniae [29] = assay: Antibacterial activity against Klebsiella pneumoniae D11750/08 after 48 hrs by broth microdilution method; format: functional; settings: D11750/08, 48 h; method in brief: as §2
Mycobacterium kansasii [30] = assay: Antimycobacterial activity against Mycobacterium kansasii 235/80 after 14 days by micromethod; format: functional; settings: 235/80, 336 h; method in brief: as §1
Mycobacterium kansasii [31] = assay: Antimycobacterial activity against Mycobacterium kansasii 235/80 after 7 days by micromethod; format: functional; settings: 235/80, 168 h; method in brief: as §1
Aspergillus fumigatus [32] = assay: Antifungal activity against Aspergillus fumigatus 231 after 48 hrs by broth microdilution method; format: functional; settings: Aspergillus fumigatus, 231, 48 h
Nakaseomyces glabratus [33] = assay: Antifungal activity against Candida glabrata 20/I after 24 hrs by broth microdilution method; format: functional
Mycobacterium kansasii [34] = assay: Antimycobacterial activity against Mycobacterium kansasii 6509/96 after 21 days by micromethod; format: functional; settings: 6509/96, 504 h; method in brief: as §1
Escherichia coli [35] = assay: Antibacterial activity against Escherichia coli CCM 4517 after 24 hrs by broth microdilution method; format: functional; settings: CCM 4517, 24 h; method in brief: as §2
Mycobacterium avium [36] = assay: Antimycobacterial activity against Mycobacterium avium; format: functional
Lichtheimia corymbifera [37] = assay: Antifungal activity against Absidia corymbifera 272 after 24 hrs by broth microdilution method; format: functional; settings: Lichtheimia corymbifera, 272, 24 h
Staphylococcus aureus [38] = assay: Antibacterial activity against methicillin-resistant Staphylococcus aureus H5996/08 after 48 hrs by broth microdilution method; format: functional; settings: H5996/08, 48 h; method in brief: as §2
Enterococcus sp. [39] = assay: Antibacterial activity against Enterococcus sp. J14365/08 after 24 hrs by broth microdilution method; format: functional; settings: J14365/08, 24 h; method in brief: as §2
Mycobacterium kansasii [40] = assay: Antimycobacterial activity against Mycobacterium kansasii 6509/96 after 7 days by micromethod; format: functional; settings: 6509/96, 168 h; method in brief: as §1
Staphylococcus aureus [41] = assay: Antibacterial activity against Staphylococcus aureus CCM 4516/08 after 48 hrs by broth microdilution method; format: functional; settings: CCM 4516/08, 48 h; method in brief: as §2
Trichosporon beigelii [42] = assay: Antifungal activity against Trichosporon beigelii 1188 after 24 hrs by broth microdilution method; format: functional; settings: Trichosporon beigelii, 1188, 24 h
Escherichia coli [43] = assay: Antibacterial activity against Escherichia coli CCM 4517 after 48 hrs by broth microdilution method; format: functional; settings: CCM 4517, 48 h; method in brief: as §2

## CC(=O)N[C@@H](Cc1ccccc1)C(=O)Oc1ccc(Cl)cc1C(=O)Nc1ccc(C(F)(F)F)cc1
[1]
  MIC: 0.5 µM (≈ 0.252 µg/mL)
Candida albicans [2]
  MIC: > 125 µM
Staphylococcus aureus [3]
  MIC: 0.98 µM (≈ 0.495 µg/mL)
Klebsiella pneumoniae [4]
  MIC: > 125 µM
Nakaseomyces glabratus [5]
  MIC: > 125 µM
Pichia kudriavzevii [6]
  MIC: > 125 µM
PBMC
  IC50: 12.2 µM
[7]
  MIC: 0.98 µM (≈ 0.495 µg/mL)
Mycobacterium kansasii [8]
  MIC: 2 µM (≈ 1.01 µg/mL)
Enterococcus sp. [9]
  MIC: > 125 µM
[10]
  logP: 4.92
Lichtheimia corymbifera [11]
  MIC: > 125 µM
Mycobacterium kansasii [12]
  MIC: 1 µM (≈ 0.505 µg/mL)
Candida tropicalis [13]
  MIC: > 125 µM
Candida tropicalis [14]
  MIC: > 125 µM
[15]
  MIC: 1 µM (≈ 0.505 µg/mL)
Candida albicans [16]
  MIC: > 125 µM
Mycobacterium avium [17]
  MIC: 4 µM (≈ 2.02 µg/mL)
Mycobacterium kansasii [18]
  MIC: 2 µM (≈ 1.01 µg/mL)
Trichosporon beigelii [19]
  MIC: > 125 µM
Aspergillus fumigatus [20]
  MIC: 125 µM (≈ 63.1 µg/mL)
[21]
  MIC: 0.25 µM (≈ 0.126 µg/mL)
Staphylococcus aureus [22]
  MIC: 0.98 µM (≈ 0.495 µg/mL)
Pichia kudriavzevii [23]
  MIC: 125 µM (≈ 63.1 µg/mL)
[24]
  MIC: 62.5 µM (≈ 31.6 µg/mL)
[25]
  MIC: > 125 µM
[26]
  Selectivity Index: 48.8
Mycobacterium avium [27]
  MIC: 4 µM (≈ 2.02 µg/mL)
[28]
  MIC: 3.9 µM (≈ 1.97 µg/mL)
Klebsiella pneumoniae [29]
  MIC: > 125 µM
Mycobacterium kansasii [30]
  MIC: 1 µM (≈ 0.505 µg/mL)
Mycobacterium kansasii [31]
  MIC: 0.5 µM (≈ 0.252 µg/mL)
Aspergillus fumigatus [32]
  MIC: > 125 µM
Nakaseomyces glabratus [33]
  MIC: > 125 µM
Mycobacterium kansasii [34]
  MIC: 2 µM (≈ 1.01 µg/mL)
Escherichia coli [35]
  MIC: > 125 µM
Mycobacterium avium [36]
  MIC: 1 µM (≈ 0.505 µg/mL)
Lichtheimia corymbifera [37]
  MIC: > 125 µM
Staphylococcus aureus [38]
  MIC: 7.81 µM (≈ 3.94 µg/mL)
Enterococcus sp. [39]
  MIC: 31.2 µM (≈ 15.8 µg/mL)
Mycobacterium kansasii [40]
  MIC: 1 µM (≈ 0.505 µg/mL)
Staphylococcus aureus [41]
  MIC: 1.95 µM (≈ 0.985 µg/mL)
Trichosporon beigelii [42]
  MIC: 125 µM (≈ 63.1 µg/mL)
Escherichia coli [43]
  MIC: > 125 µM
